Experimental data pooled from the literature.
Compare with care: the assays were run in different laboratories.
Target: Dual specificity mitogen-activated protein kinase kinase 3 (MAP2K3, Homo sapiens, UniProt P46734)
Residues used in one study (P46734 1-347): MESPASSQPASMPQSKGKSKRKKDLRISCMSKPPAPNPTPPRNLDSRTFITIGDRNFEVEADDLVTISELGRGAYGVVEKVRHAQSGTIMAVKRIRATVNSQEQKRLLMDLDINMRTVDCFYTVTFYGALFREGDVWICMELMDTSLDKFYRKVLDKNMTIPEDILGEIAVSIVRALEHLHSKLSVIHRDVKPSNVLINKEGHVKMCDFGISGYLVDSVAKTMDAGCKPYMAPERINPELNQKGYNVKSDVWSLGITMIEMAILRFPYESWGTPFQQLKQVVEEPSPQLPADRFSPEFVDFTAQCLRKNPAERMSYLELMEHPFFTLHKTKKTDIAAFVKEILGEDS

| Compound | read-out | action | method | tested at | endpoint | result |
| --- | --- | --- | --- | --- | --- | --- |
| Cc1ccc(C(=O)Nc2ccc(CN3CCN(C)CC3)c(C(F)(F)F)c2)cc1C#Cc1cnc2cccnn12 | enzyme activity | inhibitor | – | 23.5 nM | remaining activity | 94% |
| Cc1ccc(C(=O)NCc2ccsc2)cc1C#Cc1cn(C(C)C)c2ncnc(N)c12 | enzyme activity | inhibitor | – | 1 µM | activity vs control | 77% |
| Cc1c(NC(=O)c2cc(C(N)=O)nc3cc(F)ccc23)c(C(F)(F)F)nn1Cc1ccc(C(C)(C)C)cc1 | cell-free assay | – | competition with immobilised ligand | 1 µM | remaining binding | 90% |
| C[C@@H]1CCN(c2nccc(-c3cnn4ncccc34)n2)C1 | binding | – | – | 1 µM | remaining binding | 69% |
| Nc1ncnc2occ(-c3ccc(NC(=O)Nc4cc(C(F)(F)F)ccc4F)cc3)c12 | cell-free assay | inhibitor | – | 20 µM | remaining signal | 11% |
| Cc1sc(C(=O)NC2COC2)cc1-n1cc(NC(=O)Nc2c(F)cccc2Cl)cn1 | enzyme activity | inhibitor | – | 10 µM | remaining activity | 88.8% |
| CN1CC(Oc2cnc(C#N)cc2-c2ccn3nc(NC(=O)C4CC4)cc3c2)C1 | enzyme activity | inhibitor | – | 1 µM | inhibition | -8% |
| O=C(Nc1cnn(-c2csc(C(=O)NC3COC3)c2)c1)Nc1c(F)cccc1Cl | enzyme activity | inhibitor | – | 5 µM | remaining activity | 111% |
| CC(=O)C1=C(C)N(c2cccc(C(F)(F)F)c2)C(=O)N[C@@H]1c1ccc(C#N)nc1 | cell-free assay | – | competition with immobilised ligand | 1 µM | remaining binding | 95.2% |
| CC/C(=N\NC(=O)NCc1cccc(O)c1)c1ccc(O)c(C)c1O | enzyme activity | inhibitor | – | 0.1 µM | inhibition | -2.5% |
